Compound activity from PubChem BioAssay.
SIRT5 inh: inhibitors of human sirtuin-5 desuccinylase. 330,000 compounds, 1.1% hits. Q9NXA8. inhibition, % at 15 µM. Purified SirT5, succinyl-peptide AMC, trypsin-coupled fluorescence. AID 652115; in the data active = inhibition above about 15%; inconclusive = no clear call, values can overlap the other calls
Target sequence (Q9NXA8 whole entry, looked up): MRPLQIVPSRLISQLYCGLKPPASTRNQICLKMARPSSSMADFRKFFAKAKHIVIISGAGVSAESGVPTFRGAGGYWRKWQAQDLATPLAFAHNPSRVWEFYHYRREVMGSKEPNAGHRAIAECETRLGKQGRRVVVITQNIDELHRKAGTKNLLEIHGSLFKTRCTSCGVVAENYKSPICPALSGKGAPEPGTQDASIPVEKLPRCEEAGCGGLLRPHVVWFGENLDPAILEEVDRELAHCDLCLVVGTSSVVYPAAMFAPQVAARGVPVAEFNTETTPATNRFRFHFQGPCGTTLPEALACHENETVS
ARNT TACC3 PPI: ARNT/TACC3 interaction disruption. Q9Y6A5. AlphaScreen His-ARNT PAS-B/GST-TACC3 binding, luminescence; TACC3 fragment carries E629A point mutation. inhibition, % at 9.99 µM. 390,000 compounds, 0.66% hits. AID 623870;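 active = mean inhibition of replicates at least 50% and at least half of replicates each reaching 50%; inconclusive = half or more replicates reach 50% but mean below 50%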;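 note: 0% = complete ARNT plus TACC3 wells and 100% = ARNT alone without TACC3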
DENV2 CPE: protects cells from dengue virus 2 cytopathic effect. CPE inhibition, % at 9.99 µM. AID 651640. DENV2-infected cells, cytopathic effect rescue, plate reader. 350,000 compounds, 1.7% hits; in the data active = CPE inhibition above about 20%, passing the limit was not always enough; inconclusive = no clear call, values can overlap the other calls; tested in BHK-21 cells;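 note: 0% = median of neutral control wells and 100% = median of positive control wells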
FGF22 binding: FGF22 (human) thermal shift binding; Q9HCT0; 340,000 compounds, 1.5% hits; recombinant FGF22 thermal shift, SYPRO orange fluorescence; percent of sucrose octasulfate shift, DMSO zero; AID 651658; activity (Tm shift, normalised), % at 9.99 µM;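 active = mean Tm shift, scaled 0 neutral to 100 positive control, at about 1.3% or above, every replicate too, limit read from the data; inconclusive = no clear call, values can overlap the other calls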
Target sequence (Q9HCT0 whole entry, looked up): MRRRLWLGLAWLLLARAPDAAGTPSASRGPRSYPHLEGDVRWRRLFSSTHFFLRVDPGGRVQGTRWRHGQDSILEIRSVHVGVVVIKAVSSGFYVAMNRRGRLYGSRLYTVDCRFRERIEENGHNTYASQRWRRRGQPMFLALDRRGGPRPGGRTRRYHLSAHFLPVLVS
Xi reactivation: reactivates the inactive X chromosome in mouse fibroblasts. activation, % at 7.58 µM. AID 743238. 360,000 compounds, 0.055% hits. XiGFP mouse fibroblasts, % GFP-positive cells imaging, 3 d; cells co-treated with 5-aza-dC sensitizer; scaled so ellipticine positive control = 100%;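 active = mean normalized replicate activation at least 10% and every replicate at or above 10%; inconclusive = only one of the two criteria met; inactive = mean below 10% and not all replicates reach 10%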;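 note: 0% = median of on-plate neutral control wells and 100% = ellipticine 6 µM median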
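Assay system – SV40-immortalized XiGFP fibroblast cells, line 68-5-11 · Buffer or medium – DMEM supplemented with 5-aza-dC as sensitizing agent · Dosing – one concentration, pinned · Benchmarks – positive control ellipticine, 6 µM final · Times – 3 days compound exposure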
FN deposit inh: fibronectin deposition inhibition. AH1F fibroblasts, Alexa488-fibronectin deposition fluorescence, overnight. inhibition, % at 12.6 µM. 350,000 compounds, 0.086% hits. AID 743247;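 active = mean inhibition across replicates of 30% or more, regardless of how many single replicates reach that level; inconclusive = mean under 30% yet at least half of replicates reach 30%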;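 note: positive control wells lacked labelled fibronectin entirely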
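Assay system: AH1F fibroblast monolayer, labelled fibronectin deposition. Amount: 10000 cells per well. Also added: labelled fibronectin 24 nM. Compound: single-point pinned compound. Incubation: cell attachment 1 h, compound and FN exposure overnight. Detection: fluorescence after three HBSS washes, excitation 485 nm, emission 525 nm. Read-out: inhibition of fibronectin deposition signal.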
* hit, by the source's call; ? = inconclusive; / = no result given. In the library only some 3.8% were active in any assay of this set; here they are far more common.

SMILES	SIRT5 inh	ARNT TACC3 PPI	DENV2 CPE	FGF22 binding	Xi reactivation	FN deposit inh
CC1=Nc2ccc(C)cc2/C1=C/c1c(N)n2nc(CC(=O)N3CCOCC3)sc2nc1=O	-1.1	8.9	5.0	0.1	0.0	-3.5
CC=Cc1ccc2n(c1=O)C[C@H]1[C@H](CO)[C@@H](C(=O)Nc3ccccc3)N(CC)[C@@H]21 (mixture of isomers)	1.2	/	4.8	/	0.4	/
C[C@@H]1CN([C@H](C)CO)C(=O)c2cc(C#CC(C)(C)O)cnc2O[C@@H]1CN(C)C(=O)C1CCOCC1	-0.3	0.7	-8.0	-0.2	0.3	/
CN1CCC(N2CCN(C3CN(CCc4ccccc4)S(=O)(=O)C3)CC2)CC1 (stereo not given)	-2.1	/	9.9	-0.3	0.0	-6.2
O=C(CCc1n[nH]c(=O)[nH]c1=O)Nc1cccc([N+](=O)[O-])c1	2.7	/	-8.2	43.7*	0.0	0.3
CCN(CC)c1ccc(/C=N/Nc2nc(C)cc(=O)[nH]2)c(O)c1	1.9	64.1*	-9.8	0.0	0.0	-1.3
COc1cccc2c(=O)n(CC(=O)NCCc3ccccc3)ccc12	-0.3	-0.7	-5.2	0.2	0.0	-9.8
COc1cccc(/C=N/Nc2ncnc(Cl)c2N)c1O	5.6	59.0*	4.9	0.4	3.3	4.0
CCN(CC)c1ccc(/C=N/NC(=O)c2c(Cl)cnn2C)c(O)c1	/	66.3*	/	/	-0.1	4.2
O=C(NCC(F)(F)F)[C@@H]1[C@@H](CO)[C@@H]2Cn3c(cccc3=O)[C@@H]2N1CCC(F)(F)F	-3.2	/	0.3	/	0.0	/
COc1cccc(NC(=O)N(C)C[C@H]2Oc3cc(C#Cc4ccccc4)ccc3S(=O)(=O)N([C@@H](C)CO)C[C@H]2C)c1	/	3.6	0.7	1.4*	0.2	-8.7
O=C(NCCS(=O)(=O)N1CCN(c2ccc(F)cc2)CC1)c1ccc(Br)o1	4.7	-19.7	-2.1	-0.3	0.0	33.5*
CC(=O)C1=C(c2ccc(Br)cc2)C(=O)c2ccccc2C1=O	/	6.1	/	/	-0.1	39.2*
O=C(Cc1ccccn1)c1ccccc1	/	12.9	49.6*	0.3	0.2	8.2
Nc1nc(SCC(=O)N2CCN(c3ccc(F)cc3)CC2)n[nH]1	1.9	2.0	40.0*	-0.2	0.1	1.4
COc1ccc(Br)cc1/C=N/NC(=O)C(c1ccncc1)N1CCOCC1 (stereo not given)	3.0	-7.2	97.9*	-0.1	-0.1	4.8
O=C(C[C@@H]1CC[C@@H]2[C@H](COC[C@@H](O)CN2C(=O)Nc2ccc(Cl)c(Cl)c2)O1)NCc1ccc(Cl)c(Cl)c1	4.3	10.8	-20.5	0.0	0.3	12.2
COC(=O)[C@H]1[C@H](CO)[C@H]2Cn3c(ccc(C4=CCCCC4)c3=O)[C@H]2N1C(=O)C1CCCC1	2.2	8.5	-0.9	0.1	0.0	1.6
CC(C)NC(=O)N1[C@@H]2CN(CC(F)(F)F)C[C@H]1C2c1ccccc1 (stereo not given in full)	/	/	/	/	0.2	-14.3
Cc1ccc(/C=C/C(=O)NCc2ccc(S(N)(=O)=O)cc2)o1	-1.1	-3.6	-0.6	43.5*	0.0	4.5
CCCCCCCCCCCCCCCCCCNc1ccn(C2OC(COP(=O)(O)OCC3OC(n4cc(F)c(=O)[nH]c4=O)CC3O)C(O)C2O)c(=O)n1 (stereo not given)	35.5*	-20.8	-2.2	/	1.1	2.8
C[C@H]1CN([C@@H](C)CO)C(=O)c2cc(C3=CCCC3)cnc2O[C@H]1CN(C)C(=O)C1CCOCC1	3.6	-5.1	11.5	0.0	0.7	/
Cc1ccccc1-c1ccc([C@@H]2[C@H]3CN(S(C)(=O)=O)CC(=O)N3[C@H]2CO)cc1	-1.5	/	-3.5	/	0.0	-10.1
CCCCN1C(=O)C(=O)N(CC(=O)NC2CCCc3ccccc32)C1=O (stereo not given)	-1.6	-12.4	-2.0	43.8*	0.0	-0.2
COc1ccccc1N1CCN(CC(=O)Nc2c(C)n(C)n(-c3ccccc3)c2=O)CC1	29.0*	-4.9	0.1	-0.2	0.0	4.4
SMILES	SIRT5 inh	ARNT TACC3 PPI	DENV2 CPE	FGF22 binding	Xi reactivation	FN deposit inh
C[C@@H]1CN([C@@H](C)CO)S(=O)(=O)c2ccc(C#CC3CC3)cc2O[C@@H]1CN(C)Cc1cccnc1	1.8	1.4	-8.7	-0.2	-0.6	/
COc1ccc(C)cc1NC(=O)C(c1ccccc1)N1CCN(CC(=O)N2CCOCC2)CC1 (stereo not given)	0.9	2.9	28.0*	-0.2	0.0	3.5
C[C@H]1CN([C@@H](C)CO)C(=O)c2cccc(NC(=O)Nc3cccc4ccccc34)c2O[C@@H]1CN(C)S(=O)(=O)c1cccs1	0.0	2.1	2.7	-0.2	1.2	2.5
CC(C)CC#Cc1ccc2c(c1)O[C@@H](CN(C)C(=O)NC1CCCC1)[C@H](C)CN([C@H](C)CO)S2(=O)=O	24.5*	-3.2	0.9	0.2	-0.3	6.7
COCC(=O)Nc1ccc2c(c1)[C@@H]1C[C@H](CC(=O)NCc3ccccn3)O[C@H](CO)[C@@H]1O2	3.6	/	-5.7	1.1	1.2	3.2
C[C@H]1CN([C@@H](C)CO)C(=O)CCCn2cc(nn2)CO[C@H]1CN(C)C(=O)Nc1ccc2c(c1)OCO2	/	/	/	/	0.3	-1.4
COc1ccc2ccccc2c1C1CC(=O)N2CN(C3CCCCC3)CSC2=C1C#N (stereo not given)	16.9*	10.3	3.5	-0.2	0.1	9.3
CCCCNC(=O)c1onc(CSc2ccccc2)c1C(=O)NCCCC	/	-9.1	1.8	-0.1	0.0	9.1
O=C(Cc1ccncc1)NCC[C@H]1CC[C@@H](NC(=O)Nc2cccc(F)c2)[C@@H](CO)O1	-0.3	-7.3	-0.7	-0.2	0.0	1.3
CCCC(=O)Nc1ccc2c(c1)OC[C@@H](C)N(CC1CCCC1)C[C@H](C)[C@@H](OC)CN(C)C2=O	4.2	-5.9	-5.8	-0.4	0.4	8.9
C[C@@H]1CCCCO[C@H](CN(C)S(=O)(=O)c2cccs2)[C@H](C)CN([C@@H](C)CO)C(=O)c2cc(NS(=O)(=O)c3ccc(Cl)cc3)ccc2O1	5.2	0.0	31.4*	-0.8	0.0	0.2
O=C(COC(=O)/C=C/c1ccc(F)cc1)NCc1ccco1	0.3	0.2	14.1	43.4*	0.0	2.8
CCCN(C(=O)CSc1nnnn1C)C1CCS(=O)(=O)C1 (stereo not given)	-0.4	-5.2	9.5	42.9*	0.2	6.8
Oc1c(Br)cc(Br)cc1C=NCc1ccccc1	2.8	1.6	1.6	0.7	0.0	/
